Test results published in ChEMBL document CHEMBL1142894, “Preparation of 5-aryl-3-alkylthio-l,2,4-triazoles and corresponding sulfones with antiinflammatory-analgesic activity” (Bioorg Med Chem, 2007).
The source made the active and inactive calls. The calls are words filed in the database; no cut-off is given here.

Legend:
Mus musculus [1] = experiment: Inhibition of carrageenan-induced paw edema in Swiss albino mouse at 100 mg/kg, po after 360 mins relative to control; format: functional; conditions: 6 h
Outline: (§1)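 Oral dosing in 0.5% CMC; vehicle to controls. Then carrageenan (0.5 mg/25 ll, freshly suspended in 154 mM saline) injected into the right hind paw subplantar tissue; saline into the left paw. Right-left footpad thickness difference measured by dial gauge calliper every 90 min over 6 h. Inhibition % is relative to vehicle control. n = 6; mean ± SEM.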

Mus musculus [2] = experiment: Antiinflammatory activity against carrageenan-induced paw edema in Swiss albino mouse assessed as swelling thickness at 200 mg/kg, po after 90 mins; format: functional; outline: as §1
Mus musculus [3] = experiment: Inhibition of carrageenan-induced paw edema in Swiss albino mouse at 50 mg/kg, po after 180 mins relative to control; format: functional; conditions: 3 h; outline: as §1
Mus musculus [4] = experiment: Inhibition of carrageenan-induced paw edema in Swiss albino mouse at 50 mg/kg, po after 270 mins relative to control; format: functional; conditions: 4.5 h
Outline: (§2)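 Mice, n = 6 per group. Test agent given orally as a suspension in 0.5% sodium CMC in distilled water; controls received vehicle only. Afterwards, 0.5 mg/25 ll carrageenan in saline (154 mM NaCl) injected subplantar into the right hind paw, saline into the left. Right-minus-left footpad thickness measured by dial gauge caliper every 90 min for 6 h. Inhibition is relative to vehicle-control group means.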

Mus musculus [5] = experiment: Gastric-ulcerogenic effect in Swiss albino mouse assessed as lesions at 25 mg/kg, po; format: functional, organism-based; set-up: dose 25 mg/kg
Outline: (§3)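 Mice killed under deep ether anesthesia 3 h after the writhing test; the oral dose in 0.5% CMC was the one used in that test. Stomachs removed, opened along the great curvature and examined under a dissecting microscope for lesions or bleeding. Reported as ratio of ulceration; n = 6.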

Mus musculus [6] = experiment: Antiinflammatory activity against carrageenan-induced paw edema in Swiss albino mouse assessed as swelling thickness at 25 mg/kg, po after 90 mins; format: functional; outline: as §1
Mus musculus [7] = experiment: Inhibition of p-benzoquinone-induced writhing in Swiss albino mouse at 25 mg/kg, po relative to control; format: functional
Outline: (§4)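 Mice, n = 6 per group, dosed orally with a suspension in 0.5% sodium CMC. 60 min later, 0.1 ml/10 g of 2.5% […] p-benzoquinone in distilled water given ip. Abdominal writhes counted per animal for 15 min, starting 5 min after injection. Expressed as % change in mean writhing count versus vehicle controls.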

Mus musculus [8] = experiment: Analgesic activity against p-benzoquinone-induced abdominal constriction in Swiss albino mouse assessed as number of writhings at 100 mg/kg, po; format: functional, Abdomen
Outline: (§5)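 Test samples given orally in 0.5% CMC; vehicle to controls. 60 min later, 2.5% (v/v) p-benzoquinone in distilled water, 0.1 ml/10 g, given i.p. Mice housed singly; writhes counted for 15 min starting 5 min after injection. Activity is % change from vehicle controls. n = 6; mean ± SEM.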

Mus musculus [9] = experiment: Antiinflammatory activity against carrageenan-induced paw edema in Swiss albino mouse assessed as swelling thickness at 200 mg/kg, po after 360 mins; format: functional; outline: as §1
Mus musculus [10] = experiment: Analgesic activity against p-benzoquinone-induced abdominal constriction in Swiss albino mouse assessed as number of writhings at 25 mg/kg, po; format: functional, Abdomen; outline: as §5
Mus musculus [11] = experiment: Antiinflammatory activity against carrageenan-induced paw edema in Swiss albino mouse assessed as swelling thickness at 50 mg/kg, po after 360 mins; format: functional; outline: as §1
Mus musculus [12] = experiment: Acute toxicity in Swiss albino mouse assessed as lethal effect at 25 mg/kg/day, po after 72 hrs; format: organism-based; set-up: route oral; conditions: in vivo
Outline: (§6)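 Oral single dose suspended in 0.5% carboxymethylcellulose, given after a 24 h fast; food and water returned 1 h after dosing. Vehicle-only controls. Mice observed at 1 h, then once daily for 72 h, for toxic signs and mortality.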

Mus musculus [13] = experiment: Analgesic activity against p-benzoquinone-induced abdominal constriction in Swiss albino mouse assessed as number of writhings at 50 mg/kg, po; format: functional, Abdomen; outline: as §5
Mus musculus [14] = experiment: Antiinflammatory activity against carrageenan-induced paw edema in Swiss albino mouse assessed as swelling thickness at 50 mg/kg, po after 180 mins; format: functional; outline: as §1
Mus musculus [15] = experiment: Antiinflammatory activity against carrageenan-induced paw edema in Swiss albino mouse assessed as swelling thickness at 100 mg/kg, po after 360 mins; format: functional; outline: as §1
Mus musculus [16] = experiment: Antiinflammatory activity against carrageenan-induced paw edema in Swiss albino mouse assessed as swelling thickness at 200 mg/kg, po after 270 mins; format: functional; outline: as §1
Mus musculus [17] = experiment: Inhibition of p-benzoquinone-induced writhing in Swiss albino mouse at 200 mg/kg, po relative to control; format: functional; outline: as §4
Mus musculus [18] = experiment: Acute toxicity in Swiss albino mouse assessed as lethal effect at 50 mg/kg/day, po after 72 hrs; format: organism-based; set-up: route oral; conditions: in vivo; outline: as §6
Mus musculus [19] = experiment: Gastric-ulcerogenic effect in Swiss albino mouse assessed as lesions at 100 mg/kg, po; format: functional, organism-based; set-up: dose 100 mg/kg; outline: as §3
Mus musculus [20] = experiment: Gastric-ulcerogenic effect in Swiss albino mouse assessed as lesions at 50 mg/kg, po; format: functional, organism-based; set-up: dose 50 mg/kg; outline: as §3
Mus musculus [21] = experiment: Inhibition of carrageenan-induced paw edema in Swiss albino mouse at 100 mg/kg, po after 180 mins relative to control; format: functional; conditions: 3 h; outline: as §1
Mus musculus [22] = experiment: Antiinflammatory activity against carrageenan-induced paw edema in Swiss albino mouse assessed as swelling thickness at 25 mg/kg, po after 180 mins; format: functional; outline: as §1
Mus musculus [23] = experiment: Antiinflammatory activity against carrageenan-induced paw edema in Swiss albino mouse assessed as swelling thickness at 50 mg/kg, po after 270 mins; format: functional; outline: as §1
Mus musculus [24] = experiment: Acute toxicity in Swiss albino mouse assessed as lethal effect at 100 mg/kg/day, po after 72 hrs; format: organism-based; set-up: route oral; conditions: in vivo; outline: as §6
Mus musculus [25] = experiment: Inhibition of carrageenan-induced paw edema in Swiss albino mouse at 100 mg/kg, po after 270 mins relative to control; format: functional; conditions: 4.5 h; outline: as §1
Mus musculus [26] = experiment: Antiinflammatory activity against carrageenan-induced paw edema in Swiss albino mouse assessed as swelling thickness at 100 mg/kg, po after 90 mins; format: functional; outline: as §1
Mus musculus [27] = experiment: Antiinflammatory activity against carrageenan-induced paw edema in Swiss albino mouse assessed as swelling thickness at 100 mg/kg, po after 180 mins; format: functional; outline: as §1
Mus musculus [28] = experiment: Inhibition of p-benzoquinone-induced writhing in Swiss albino mouse at 50 mg/kg, po relative to control; format: functional; outline: as §4
Mus musculus [29] = experiment: Inhibition of carrageenan-induced paw edema in Swiss albino mouse at 50 mg/kg, po after 90 mins relative to control; format: functional; conditions: 1.5 h; outline: as §2
Mus musculus [30] = experiment: Inhibition of carrageenan-induced paw edema in Swiss albino mouse at 100 mg/kg, po after 90 mins relative to control; format: functional; conditions: 1.5 h; outline: as §1
Mus musculus [31] = experiment: Antiinflammatory activity against carrageenan-induced paw edema in Swiss albino mouse assessed as swelling thickness at 25 mg/kg, po after 270 mins; format: functional; outline: as §1
Mus musculus [32] = experiment: Antiinflammatory activity against carrageenan-induced paw edema in Swiss albino mouse assessed as swelling thickness at 100 mg/kg, po after 270 mins; format: functional; outline: as §1
Mus musculus [33] = experiment: Acute toxicity in Swiss albino mouse assessed as lethal effect at 200 mg/kg/day, po after 72 hrs; format: organism-based; set-up: route oral; conditions: in vivo; outline: as §6
Mus musculus [34] = experiment: Antiinflammatory activity against carrageenan-induced paw edema in Swiss albino mouse assessed as swelling thickness at 50 mg/kg, po after 90 mins; format: functional; outline: as §1
Mus musculus [35] = experiment: Analgesic activity against p-benzoquinone-induced abdominal constriction in Swiss albino mouse assessed as number of writhings at 200 mg/kg, po; format: functional, Abdomen; outline: as §5
Mus musculus [36] = experiment: Antiinflammatory activity against carrageenan-induced paw edema in Swiss albino mouse assessed as swelling thickness at 25 mg/kg, po after 360 mins; format: functional; outline: as §1
Mus musculus [37] = experiment: Inhibition of carrageenan-induced paw edema in Swiss albino mouse at 50 mg/kg, po after 360 mins relative to control; format: functional; conditions: 6 h; outline: as §2
Mus musculus [38] = experiment: Antiinflammatory activity against carrageenan-induced paw edema in Swiss albino mouse assessed as swelling thickness at 200 mg/kg, po after 180 mins; format: functional; outline: as §1
Mus musculus [39] = experiment: Inhibition of p-benzoquinone-induced writhing in Swiss albino mouse at 100 mg/kg, po relative to control; format: functional; outline: as §4

Row | Compound | inhibition in vivo at 100 mg/kg (Mus musculus [1]) [%] | Activity (Mus musculus [2]) | inhibition in vivo at 50 mg/kg (Mus musculus [3]) [%] | inhibition in vivo at 50 mg/kg (Mus musculus [4]) [%] | Activity (Mus musculus [5]) | Activity (Mus musculus [6]) | inhibition in vivo at 25 mg/kg (Mus musculus [7]) [%] | Activity (Mus musculus [8]) | Activity (Mus musculus [9]) | Activity (Mus musculus [10]) | Activity (Mus musculus [11]) | Activity (Mus musculus [12]) | Activity (Mus musculus [13]) | Activity (Mus musculus [14]) | Activity (Mus musculus [15]) | Activity (Mus musculus [16]) | inhibition in vivo at 200 mg/kg (Mus musculus [17]) [%] | Activity (Mus musculus [18]) | Activity (Mus musculus [19]) | Activity (Mus musculus [20]) | other results
1 | CS(=O)(=O)c1nc(-c2ccc(Cl)cc2)n[nH]1 | 25.6 | 59.4 10^-2mm | 22.2 | 26.1 | Active | 55.2 10^-2mm | 16.7 | 31 | 76.1 10^-2mm | 42.8 | 50.2 10^-2mm | Non-toxic | 29.4 | 46.2 10^-2mm | 51.2 10^-2mm | 69.4 10^-2mm | 8.9 | Non-toxic | Active | Active | inhibition in vivo at 100 mg/kg (Mus musculus [21]): 16.9%; Activity (Mus musculus [22]): 62.8 10^-2mm; Activity (Mus musculus [23]): 47.9 10^-2mm; Activity (Mus musculus [24]): Non-toxic; inhibition in vivo at 100 mg/kg (Mus musculus [25]): 21.4%; Activity (Mus musculus [26]): 37.5 10^-2mm; Activity (Mus musculus [27]): 42.8 10^-2mm; inhibition in vivo at 50 mg/kg (Mus musculus [28]): 42.8%; inhibition in vivo at 50 mg/kg (Mus musculus [29]): 18%; inhibition in vivo at 100 mg/kg (Mus musculus [30]): 16.3%; Activity (Mus musculus [31]): 69.5 10^-2mm; Activity (Mus musculus [32]): 46.2 10^-2mm; Activity (Mus musculus [33]): Non-toxic; Activity (Mus musculus [34]): 43.6 10^-2mm; Activity (Mus musculus [35]): 46.8; Activity (Mus musculus [36]): 75.4 10^-2mm; inhibition in vivo at 50 mg/kg (Mus musculus [37]): 30.3%; Activity (Mus musculus [38]): 65.8 10^-2mm; inhibition in vivo at 100 mg/kg (Mus musculus [39]): 34.5%
2 | CCS(=O)(=O)c1nc(-c2ccc(Br)cc2)n[nH]1 | 27.5 | 57.4 10^-2mm | 26.8 | 24.2 | Active | 54.6 10^-2mm | 20.4 | 35.2 | 76.2 10^-2mm | 40.9 | 50.4 10^-2mm | Non-toxic | 35.9 | 43.5 10^-2mm | 49.9 10^-2mm | 68.5 10^-2mm | 1.6 | Non-toxic | Active | Active | inhibition in vivo at 100 mg/kg (Mus musculus [21]): 25.6%; Activity (Mus musculus [22]): 62.8 10^-2mm; Activity (Mus musculus [23]): 49.1 10^-2mm; Activity (Mus musculus [24]): Non-toxic; inhibition in vivo at 100 mg/kg (Mus musculus [25]): 22.3%; Activity (Mus musculus [26]): 32.1 10^-2mm; Activity (Mus musculus [27]): 38.3 10^-2mm; inhibition in vivo at 50 mg/kg (Mus musculus [28]): 30.2%; inhibition in vivo at 50 mg/kg (Mus musculus [29]): 35.2%; inhibition in vivo at 100 mg/kg (Mus musculus [30]): 28.3%; Activity (Mus musculus [31]): 67.8 10^-2mm; Activity (Mus musculus [32]): 45.7 10^-2mm; Activity (Mus musculus [33]): Non-toxic; Activity (Mus musculus [34]): 40.4 10^-2mm; Activity (Mus musculus [35]): 50.6; Activity (Mus musculus [36]): 75.1 10^-2mm; inhibition in vivo at 50 mg/kg (Mus musculus [37]): 30%; Activity (Mus musculus [38]): 61.5 10^-2mm; inhibition in vivo at 100 mg/kg (Mus musculus [39]): 25.6%
